Only some compounds are listed: those with a hit (about 1.6% of all), similar ones and a draw of the others.
Rpn11 block – Rpn11 (PSMD14) deubiquitinase inhibitors, primary screen, biochemical, fluorescence polarization, uHTS; 26S proteasome non-ATPase regulatory subunit 14 (Homo sapiens), O00487; calls only at 20 µM; actives 0.59% (n = 360,000); human 26S proteasome, Ub4-pepOG fluorescence polarization; 20S core pre-blocked with epoxomicin;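 active = inhibition at 20 µM, scaled to each plate's controls, above about 33%, limit read from the data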
PKA-R2B act – activators of PKA-R2B holoenzyme, primary screen, biochemical, fluorescence polarization, Cy5-IP20, human; cAMP-dependent protein kinase catalytic subunit beta (Homo sapiens) + cAMP-dependent …; PKA-R2B holoenzyme dissociation; R2B truncated from residue 108, S112A mutant; 0% DMSO only, 100% 113 µM cGMP; activation, % at 11.4 µM; actives 0.079% (n = 340,000);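 active = activation above a cutoff set at the mean over all compounds plus 3 SD, cut at about 18% in these data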;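 also: higher means more holoenzyme dissociation and a rise in polarization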
HNF4A DNA FP – change in binding of human HNF4A to DNA, primary screen, biochemical, fluorescence polarization, FITC-DNA | Hepatocyte nuclear factor 4-alpha (Homo sapiens), P41235 | 1 h | activity change, % at 10 µM | actives 0.3% (n = 360,000) | AID 1224865, 2016; in the data active = activity change above about 30%, passing the limit was not always enough
Target sequence (P41235 whole entry, looked up): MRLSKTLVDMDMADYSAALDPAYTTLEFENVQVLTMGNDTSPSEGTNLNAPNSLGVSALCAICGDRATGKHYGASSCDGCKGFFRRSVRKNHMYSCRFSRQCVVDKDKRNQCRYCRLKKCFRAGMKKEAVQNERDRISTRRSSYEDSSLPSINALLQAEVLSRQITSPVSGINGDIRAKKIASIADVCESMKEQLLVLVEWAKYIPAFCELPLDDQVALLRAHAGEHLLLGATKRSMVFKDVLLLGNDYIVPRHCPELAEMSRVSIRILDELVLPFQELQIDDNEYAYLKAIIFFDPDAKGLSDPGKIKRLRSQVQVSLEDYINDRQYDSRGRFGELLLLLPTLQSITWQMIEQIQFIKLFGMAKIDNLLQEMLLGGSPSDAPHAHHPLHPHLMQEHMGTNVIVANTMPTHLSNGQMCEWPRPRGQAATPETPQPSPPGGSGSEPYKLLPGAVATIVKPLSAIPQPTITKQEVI
TPT1 inh – Candida albicans TPT1 enzyme inhibitors, primary screen, biochemical, fluorescence polarization. tRNA 2'-phosphotransferase TPT1 (Candida albicans SC5314). recombinant caTPT1, FP RNA substrate dephosphorylation. inhibition, % at 5 µM. actives 0.81% (n = 300,000). AID 1962, 2009;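 active = inhibition above the mean of all tested compounds plus 3 SD, set per screening campaign, cut at about 24% in these data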
PKA-R1A act – activators of PKA-R1A holoenzyme, primary screen, biochemical, fluorescence polarization, Cy5-IP20, bovine R1A, mouse PKAc. cAMP-dependent protein kinase type I-alpha regulatory subunit (Bos taurus) + …. actives 0.083% (n = 340,000). activation, % at 11.4 µM. PKA-R1A dissociation; scaled: DMSO 0%, 113 µM cGMP 100%;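 active = percent activation above the mean of all tested compounds plus 3 SD, cut at about 19% in these data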;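 also: higher means more PKAc released from R1A so a rise in polarization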
CSN deneddyl inh – inhibitors of CSN-mediated cullin deneddylation, primary screen, biochemical, fluorescence polarization, uHTS. inhibition, % at 12.5 µM. actives 0.38% (n = 360,000). Purified CSN, SCF-Nedd8-OG deneddylation. COP9 signalosome complex subunit 5 (Homo sapiens), Q92905. AID 651999, 2013;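 active = pattern-corrected inhibition above about 35%, with an unprinted fluorescence ratio check between 0.5 and 1.5, limit read from the data, passing the limit was not always enough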
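assay system = purified human Csn5 enzyme expressed in HEK293T cells | amount = 0.24 nM enzyme | buffer or medium = Tris/NaCl/DTT buffer, pH 7.5 | reagent = 10 nM SCFSkp2-Nedd8OG | compound = one concentration, 12.5 µM, 0.25% DMSO | times = 90 min reaction at room temperature | signal = FP | read-out basis = % inhibition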
TPT1 inh confirm – Candida albicans TPT1 inhibitors, confirmation, biochemical, fluorescence polarization, triplicate. shares compounds with TPT1 inh. AID 2149, 2009. recombinant caTPT1, RNase T1 coupled. actives 74% (n = 2,400). inhibition, % at 5 µM;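 active = inhibition above the primary screen limit, the mean inhibition of all tested compounds plus 3 SD, cut at about 25% in these data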
RNase T1 inh – RNase T1 inhibitors, counter-screen for TPT1 inhibitor project, biochemical, fluorescence polarization | shares compounds with TPT1 inh | RNase T1 cleavage, 1536-well | inhibition, % at 5 µM | actives 83% (n = 2,400);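 active = inhibition above the solvent-only control well mean plus 3 SD, limit set per screening run, cut at about 23% in these data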;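 also: inhibitors block cleavage so intact labeled substrate keeps polarization high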
Target sequence (P00651 whole entry, looked up): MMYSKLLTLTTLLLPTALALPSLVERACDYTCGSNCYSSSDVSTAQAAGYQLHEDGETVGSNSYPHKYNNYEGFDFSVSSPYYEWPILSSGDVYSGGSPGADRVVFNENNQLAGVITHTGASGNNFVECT
Each line names hits and unclear results; the compound was inactive in the other large screens (follow-up assays come after a bar, where shown).

CCN1CCN(c2cc(N3CCN(C(=O)c4ccco4)CC3)c3c4c(onc24)-c2ccccc2C3=O)CC1	TPT1 inh 40 | TPT1 inh confirm 43 | RNase T1 inh inactive
CC(C)NC(=O)/C(C#N)=C/c1ccc(N(C)C)o1	TPT1 inh 157.6 (not shown: Rpn11 block) | TPT1 inh confirm 176.7 | RNase T1 inh 166.8
CN1C(=O)c2ccc(NC(=O)c3c(C(=O)O)cccc3[N+](=O)[O-])cc2C1=O	none
O=C1c2cc(Cl)ccc2OC2(CCNCC2)C12CC(c1ccccc1)=NO2 (stereo unspecified)	none
O=c1c2ccccc2nc2ccc(NCc3cccs3)nn12	none
CCOc1cc2c(C#N)c(N3CCCCC3)nc(N)c2c(N)n1	TPT1 inh 50.5 (not shown: Rpn11 block) | TPT1 inh confirm 49.3 | RNase T1 inh 58.0
COc1ccc(-c2cc(C(F)(F)F)c3c(n2)sc2c(O)cc(=O)[nH]c23)c(OC)c1	TPT1 inh 69 (not shown: Rpn11 block) | TPT1 inh confirm 82 | RNase T1 inh 85
COCc1[nH][nH]c(=O)c1C=Nc1ccc(Oc2ccccc2)cc1	none
Cc1nn(CC(=O)NCCCN2CCCC2)c(=O)c2nn(-c3ccccc3)c(C)c12	none
O=C1CC(C(F)(F)C(F)(F)C(F)(F)C(F)F)=Nc2ccccc2N1	TPT1 inh 75 | TPT1 inh confirm inactive | RNase T1 inh inactive
Cc1cc(OCC(=O)N2CCC(O)CC2)c2c(C)cc(=O)oc2c1	none
CC1(C)CCN2CCC(C)(C)c3c(O)ccc1c32	TPT1 inh 48 | TPT1 inh confirm 36 | RNase T1 inh 50
Clc1ccc(-c2nnc3sc(-c4ccc(Br)o4)nn23)cc1	none
Cc1cc(NCCN2CCOCC2)n2nc(C)c(-c3ccccc3)c2n1	none
CN1CCc2c(sc3nc(SCC(N)=O)n(-c4ccc(Cl)cc4)c(=O)c23)C1	Rpn11 block active, HNF4A DNA FP 43.4, TPT1 inh 85.9 | TPT1 inh confirm 64.4 | RNase T1 inh 77.9
COc1ccccc1NC(=O)Nc1sccc1-c1nc2ccccc2s1	TPT1 inh 32.9 (no result: PKA-R2B act, PKA-R1A act) | TPT1 inh confirm 33.5 | RNase T1 inh 49.3
Clc1ccccc1-c1nnc(-c2ccc3c(c2)OCO3)o1	none
C=CCN1C(=O)/C(=C/c2ccc(-c3ccc(F)cc3)o2)SC1=S	TPT1 inh 81 | TPT1 inh confirm 115 | RNase T1 inh 120
COc1ccc(/C=C2\SC(c3ccc(C)cc3)=NC2=O)cc1OC	HNF4A DNA FP 86, TPT1 inh 87 (not shown: Rpn11 block) | TPT1 inh confirm 84 | RNase T1 inh 90
Cc1[nH]c2ccc(C(=O)NCCN3CCOCC3)cc2c1C	none
COc1cc(C(=O)NCC(=O)OCc2ccccc2Cl)cc(OC)c1OC	none
CCn1c(/C=C/c2c(C)[nH]c3ccccc23)nc2ccccc2c1=O	TPT1 inh 38 (not shown: Rpn11 block) | TPT1 inh confirm 59 | RNase T1 inh 71
O=C(C[n+]1cccc2ccccc21)c1ccc([N+](=O)[O-])cc1	TPT1 inh 32 | TPT1 inh confirm inactive | RNase T1 inh inactive
Cn1ncc2c(=S)[nH]c(=S)[nH]c21	none (no result: Rpn11 block, PKA-R2B act, TPT1 inh, PKA-R1A act)
COc1cc([C@H]2c3[nH]c4ccccc4c3C[C@H]3C(=O)N4[C@@H](c5cc(OC)c(OC)c(OC)c5)c5[nH]c6ccccc6c5C[C@H]4C(=O)N23)cc(OC)c1OC	none
COC1=C/C(=C/c2c(O)c(C#N)c3ccccn23)C=CC1=O	TPT1 inh 30 | TPT1 inh confirm inactive | RNase T1 inh inactive
COc1ccc(Br)cc1S(=O)(=O)N(CC(=O)N1CCOCC1)c1ccccc1	TPT1 inh 43 | TPT1 inh confirm inactive | RNase T1 inh inactive
CCOc1ccccc1N1CCN(c2nc(N)c(C#N)c(CC#N)c2C#N)CC1	TPT1 inh 28 | TPT1 inh confirm 30 | RNase T1 inh 42
CCN1/C(=C\C=C(C(C)=O)C(C)=O)Sc2ccccc21	TPT1 inh 196 (not shown: Rpn11 block) | TPT1 inh confirm 167 | RNase T1 inh 157
O=C1c2ccccc2-c2cccc(NS(=O)(=O)c3ccc(C(F)(F)F)cc3)c21	TPT1 inh 42.3 (not shown: Rpn11 block) | TPT1 inh confirm 47.1 | RNase T1 inh 54.8
N#C/C(=C/c1ccc(N2CCCCC2)cc1)c1cccc(F)c1	none
C/C(=N\N=C(/C)c1cccc(N)c1)c1cccc(N)c1	none (no result: PKA-R2B act, PKA-R1A act)
CN(C)c1nc(N2CCN(c3ccccc3)CC2)c(C#N)c(=O)o1	none
C=CCN1C(=O)[C@@H]2Cc3c([nH]c4ccccc34)C(c3cc(OC)c(OC)c(OC)c3)N2C1=S (stereo partly specified)	TPT1 inh 57 (not shown: Rpn11 block) | TPT1 inh confirm 47 | RNase T1 inh 57
C=COCCCNc1ncnc2sc(-c3ccccc3)cc12	none
CC(=O)Nc1cccc(NC(=O)Nc2ccc(F)cc2F)c1	TPT1 inh 55 | TPT1 inh confirm inactive | RNase T1 inh inactive
C=CCN1C(=O)CS/C1=C(\C#N)S(=O)(=O)c1ccc(C)cc1	TPT1 inh 74.2 | TPT1 inh confirm inactive | RNase T1 inh inactive
Cc1ccc2nc(/C(C#N)=C\c3ccc(N4CCOCC4)o3)[nH]c2c1	TPT1 inh 138.7 (not shown: Rpn11 block) | TPT1 inh confirm 148.9 | RNase T1 inh 136.5
COc1ccc(NC(=O)c2ccc(CNc3c(N4CCCC4)c(=O)c3=O)cc2)cc1Cl	none
CCOC(=O)C1=C(C)N(C[C@@H]2CC[C@@H](Cc3ccc(-c4ccccc4)cc3)O2)C(=O)NC1c1ccc(SCc2ccco2)c([N+](=O)[O-])c1 (stereo partly specified)	none (no result: TPT1 inh)
CCn1c2ccccc2c2cc(N)ccc21	TPT1 inh 26, CSN deneddyl inh 36 (not shown: Rpn11 block) | TPT1 inh confirm 28 | RNase T1 inh 40
Cc1ccccc1C(=O)N1CCC[C@@H]1C(=O)N1CCC[C@H]1C(=O)NCc1ccncc1	none (no result: Rpn11 block, PKA-R2B act, TPT1 inh, PKA-R1A act)
